{"source": "paper PMC4079330", "about": "(Journal of Medicinal Chemistry, 2014)", "assay_type_in_all_cases": "cell-based", "key": {"RAW 264.7 cells": {"test_system": "RAW 264.7 cells", "assay": "WST1 cell viability assay", "settings": "concentrations up to 100 μM", "how_it_was_run": "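Viability was read at every concentration tested in the NO assay, in RAW 264.7 cells given 20 ng/mL LPS plus a range of test compound concentrations. LC50 was taken as the concentration giving 50% cell viability. Test compound purity was above 95% by 1H NMR.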"}, "[1]": {"test_system": "iNOS (NOS2) mRNA in RAW 264.7 cells", "assay": "Quantitative RT-PCR of iNOS mRNA, LPS", "settings": "20 ng/mL LPS, 20 h, maximal decrease over tested concentrations", "how_it_was_run": "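Quantitative real-time PCR for iNOS mRNA in RAW 264.7 cells co-incubated with 20 ng/mL LPS and a range of test compound concentrations for 20 h. Values expressed as fold change, with ligand-induced cells set to 1. Three biological replicates, each in technical duplicate, were averaged, with standard deviation as error.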"}, "[2]": {"test_system": "iNOS protein in RAW 264.7 cells", "assay": "Western blot of iNOS protein", "settings": "20 ng/mL LPS, normalized to GAPDH"}, "[3]": {"test_system": "NF-κB activation through TLR4 in HEK 293T cells", "assay": "SEAP reporter assay, LPS", "settings": "20 ng/mL LPS, concentrations up to 100 μM"}, "[4]": {"test_system": "NF-κB activation through TLR3 in HEK 293T cells", "assay": "SEAP reporter assay, Poly I:C", "settings": "2.5 μg/mL Poly I:C, concentrations up to 100 μM"}, "[5]": {"test_system": "NF-κB signaling through tumor necrosis factor receptor (TNFR) in HEK 293T cells", "assay": "SEAP reporter assay, TNF-α", "settings": "50 ng/mL TNF-α"}, "TNF-α in RAW 264.7 cells": {"test_system": "TNF-α in RAW 264.7 cells", "assay": "TNF-α ELISA", "settings": "supernatant from nitric oxide plates"}}, "data": [{"smiles": "CC(C)(C)OC(=O)N(Cc1ccco1)C(=O)c1ccc(CN2C(=O)c3ccccc3S2(=O)=O)cc1", "note": "[compound 103, tert-butyl N-(furan-2-ylmethyl)-N-{4-[(1,1,3-trioxo-2,3-dihydro-1λ^6,2-benzothiazol-2-yl)methyl]benzoyl}carbamate]", "values": [{"measurement": "cytotoxicity", "setting": "RAW 264.7 cells", "result": "no cytotoxicity"}, {"measurement": "decrease of iNOS mRNA", "setting": "[1]", "result": "up to 67%"}, {"measurement": "iNOS protein expression", "setting": "[2]", "result": "reduces iNOS protein expression in a dose-dependent fashion"}, {"measurement": "NF-κB activation (SEAP)", "setting": "[3]", "result": "did not down-regulate NF-κB activation"}, {"measurement": "NF-κB activation (SEAP)", "setting": "[4]", "result": "did not down-regulate NF-κB activation"}, {"measurement": "NF-κB signaling (SEAP)", "setting": "[5]", "result": "unaffected"}, {"measurement": "TNF-α cytokine levels", "setting": "TNF-α in RAW 264.7 cells", "result": "no change in TNF-α cytokine levels"}]}]}
